Test system: HepG2
Assay: Induction of apoptosis in human HepG2 cells assessed as caspase 3/7 activity at 30 uM after 1 day by CaspaseGlo assay relative to staurosporine
Format: cell-based
Settings: hepg2, 24 h
Procedure, shortened: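 HepG2 cells were seeded at 2 × 10⁴ cells/well. They were exposed to compounds for 1 day in DMEM with 0.5% FBS, 2 mM L-glutamine and 1 mM pyruvate. Caspase-3/7 was read by Caspase-Glo luminescence, n = 3. Values are % = (RLU compound − RLU 1% DMSO)/(RLU 30 μM staurosporine − RLU 1% DMSO) × 100.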

SMILES	Activity
Cc1nc(C)c(COc2cc(C)c(-c3cccc(COc4ccc5c(c4)OC[C@H]5CC(=O)O)c3)c(C)c2)s1	23.1%
CCOCCOc1cc(C)c(-c2cccc(COc3ccc4c(c3)OC[C@@H]4CC(=O)O)c2)c(C)c1	10.5%
CCc1cc(OCCCS(C)(=O)=O)cc(CC)c1-c1cccc(COc2ccc3c(c2)OC[C@H]3CC(=O)O)c1	12.4%
Cc1c(Cl)c(OCCCS(C)(=O)=O)c(Cl)c(C)c1-c1cccc(COc2ccc3c(c2)OC[C@H]3CC(=O)O)c1	16.1%
Cc1cc(OC2CCS(=O)(=O)CC2)cc(C)c1-c1cccc(COc2ccc3c(c2)OC[C@@H]3CC(=O)O)c1	1.3%
Cc1cc(OC2CCS(=O)(=O)CC2)cc(C)c1-c1cccc(COc2ccc3c(c2)OCC3CC(=O)O)c1 (racemic)	0.4%
Cc1cc(OCCCS(C)(=O)=O)c(Cl)c(C)c1-c1cccc(COc2ccc3c(c2)OC[C@H]3CC(=O)O)c1	8.3%
CCOCCOc1cc(C)c(-c2cccc(COc3ccc4c(c3)OC[C@H]4CC(=O)O)c2)c(C)c1	1.5%

Biological target: T1, Free fatty acid receptor 1 (Homo sapiens, UniProt O14842)
T1 sequence (O14842 whole entry): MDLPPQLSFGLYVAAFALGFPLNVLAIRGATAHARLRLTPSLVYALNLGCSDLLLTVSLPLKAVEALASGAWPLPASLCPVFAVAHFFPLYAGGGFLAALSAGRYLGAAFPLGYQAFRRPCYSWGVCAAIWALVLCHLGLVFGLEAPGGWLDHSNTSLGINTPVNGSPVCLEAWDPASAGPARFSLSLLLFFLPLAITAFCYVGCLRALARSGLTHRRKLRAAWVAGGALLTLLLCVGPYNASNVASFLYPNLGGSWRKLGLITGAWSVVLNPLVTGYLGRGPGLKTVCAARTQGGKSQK
Assay: Displacement of 3-[4-({2',6'-dimethyl-6-[(4-[3H])-phenylmethoxy]biphenyl-3-yl}methoxy)phenyl]propanoic acid from human GPR40 expressed in CHO cells after 90 mins by liquid scintillation counting in the presence of 0.2% BSA
Format: cell-based
Settings: not given
Procedure, shortened: (§1)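 Membranes came from CHO lines stably expressing human or rat GPR40/FFA1. Assay buffer was 25 mmol/L Tris-HCl pH 7.5 with 5 mmol/L EDTA, protease inhibitors, 0.05% CHAPS and 0.2% fatty-acid-free BSA. Compounds competed with 2 or 6 nmol/L tritiated phenylpropanoic acid ligand for 90 min at room temperature. Bound ligand was filtered and counted by scintillation. Nonspecific binding used 10 μmol/L unlabeled ligand. IC50 was converted to Ki by Cheng–Prusoff using the measured Kd.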

SMILES	Ki
Cc1nc(C)c(COc2cc(C)c(-c3cccc(COc4ccc5c(c4)OC[C@H]5CC(=O)O)c3)c(C)c2)s1	12 nM
CCc1cc(OCCCS(C)(=O)=O)cc(CC)c1-c1cccc(COc2ccc3c(c2)OC[C@H]3CC(=O)O)c1	11 nM
Cc1c(Cl)c(OCCCS(C)(=O)=O)c(Cl)c(C)c1-c1cccc(COc2ccc3c(c2)OC[C@H]3CC(=O)O)c1	12 nM
Cc1cc(OC2CCS(=O)(=O)CC2)cc(C)c1-c1cccc(COc2ccc3c(c2)OC[C@@H]3CC(=O)O)c1	300 nM
Cc1cc(OC2CCS(=O)(=O)CC2)cc(C)c1-c1cccc(COc2ccc3c(c2)OCC3CC(=O)O)c1 (racemic)	83 nM
Cc1cc(OCCCS(C)(=O)=O)c(Cl)c(C)c1-c1cccc(COc2ccc3c(c2)OC[C@H]3CC(=O)O)c1	19 nM

Biological target: Free fatty acid receptor 1 (Rattus norvegicus, UniProt Q8K3T4)
Sequence (Q8K3T4 whole entry): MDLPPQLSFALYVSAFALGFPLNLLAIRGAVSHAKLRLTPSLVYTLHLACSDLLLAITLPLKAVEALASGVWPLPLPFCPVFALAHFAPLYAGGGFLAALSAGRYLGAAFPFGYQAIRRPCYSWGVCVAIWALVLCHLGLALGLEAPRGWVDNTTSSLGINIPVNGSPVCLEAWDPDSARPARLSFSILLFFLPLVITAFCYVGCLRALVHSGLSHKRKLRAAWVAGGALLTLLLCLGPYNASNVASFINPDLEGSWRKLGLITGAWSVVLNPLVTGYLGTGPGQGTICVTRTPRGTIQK
Assay: Displacement of 3-[4-({2',6'-dimethyl-6-[(4-[3H])-phenylmethoxy]biphenyl-3-yl}methoxy)phenyl]propanoic acid from rat GPR40 expressed in CHO cells after 90 mins by liquid scintillation counting in the presence of 0.2%BSA
Format: cell-based
Settings: not given
Procedure, shortened: as §1

SMILES	Ki
Cc1nc(C)c(COc2cc(C)c(-c3cccc(COc4ccc5c(c4)OC[C@H]5CC(=O)O)c3)c(C)c2)s1	360 nM
CCOCCOc1cc(C)c(-c2cccc(COc3ccc4c(c3)OC[C@@H]4CC(=O)O)c2)c(C)c1	7400 nM
CCc1cc(OCCCS(C)(=O)=O)cc(CC)c1-c1cccc(COc2ccc3c(c2)OC[C@H]3CC(=O)O)c1	56 nM
Cc1c(Cl)c(OCCCS(C)(=O)=O)c(Cl)c(C)c1-c1cccc(COc2ccc3c(c2)OC[C@H]3CC(=O)O)c1	59 nM
Cc1cc(OC2CCS(=O)(=O)CC2)cc(C)c1-c1cccc(COc2ccc3c(c2)OC[C@@H]3CC(=O)O)c1	510 nM
Cc1cc(OC2CCS(=O)(=O)CC2)cc(C)c1-c1cccc(COc2ccc3c(c2)OCC3CC(=O)O)c1 (racemic)	210 nM
Cc1cc(OCCCS(C)(=O)=O)c(Cl)c(C)c1-c1cccc(COc2ccc3c(c2)OC[C@H]3CC(=O)O)c1	110 nM
CCOCCOc1cc(C)c(-c2cccc(COc3ccc4c(c3)OC[C@H]4CC(=O)O)c2)c(C)c1	240 nM

Biological target: T1, Free fatty acid receptor 1
Assay: Agonist activity at human GP40 receptor expressed in CHO cells assessed as increase in intracellular calcium level for 90 secs by FLIPR assay in the presence of 0.1% BSA
Format: functional, cell-based
Settings: not given

SMILES	EC50
Cc1nc(C)c(COc2cc(C)c(-c3cccc(COc4ccc5c(c4)OC[C@H]5CC(=O)O)c3)c(C)c2)s1	18 nM
CCc1cc(OCCCS(C)(=O)=O)cc(CC)c1-c1cccc(COc2ccc3c(c2)OC[C@H]3CC(=O)O)c1	17 nM
Cc1c(Cl)c(OCCCS(C)(=O)=O)c(Cl)c(C)c1-c1cccc(COc2ccc3c(c2)OC[C@H]3CC(=O)O)c1	17 nM
Cc1cc(OC2CCS(=O)(=O)CC2)cc(C)c1-c1cccc(COc2ccc3c(c2)OC[C@@H]3CC(=O)O)c1	290 nM
Cc1cc(OC2CCS(=O)(=O)CC2)cc(C)c1-c1cccc(COc2ccc3c(c2)OCC3CC(=O)O)c1 (racemic)	39 nM
Cc1cc(OCCCS(C)(=O)=O)c(Cl)c(C)c1-c1cccc(COc2ccc3c(c2)OC[C@H]3CC(=O)O)c1	16 nM

Test system: not listed separately
Assay: Lipophilicity, log D of the compound at pH 7.4 by HPLC analysis
Format: physicochemical
Settings: buffer
Procedure, shortened: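 Log D at pH 7.4 was estimated from HPLC relative retention time against standard compounds.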

SMILES	logD
Cc1nc(C)c(COc2cc(C)c(-c3cccc(COc4ccc5c(c4)OC[C@H]5CC(=O)O)c3)c(C)c2)s1	4.27
CCOCCOc1cc(C)c(-c2cccc(COc3ccc4c(c3)OC[C@@H]4CC(=O)O)c2)c(C)c1	3.86
CCc1cc(OCCCS(C)(=O)=O)cc(CC)c1-c1cccc(COc2ccc3c(c2)OC[C@H]3CC(=O)O)c1	3.17
Cc1c(Cl)c(OCCCS(C)(=O)=O)c(Cl)c(C)c1-c1cccc(COc2ccc3c(c2)OC[C@H]3CC(=O)O)c1	3.53
Cc1cc(OC2CCS(=O)(=O)CC2)cc(C)c1-c1cccc(COc2ccc3c(c2)OC[C@@H]3CC(=O)O)c1	2.84
Cc1cc(OC2CCS(=O)(=O)CC2)cc(C)c1-c1cccc(COc2ccc3c(c2)OCC3CC(=O)O)c1 (racemic)	2.77
Cc1cc(OCCCS(C)(=O)=O)c(Cl)c(C)c1-c1cccc(COc2ccc3c(c2)OC[C@H]3CC(=O)O)c1	3.07
CCOCCOc1cc(C)c(-c2cccc(COc3ccc4c(c3)OC[C@H]4CC(=O)O)c2)c(C)c1	3.86

Biological target: T1, Free fatty acid receptor 1
Assay: Agonist activity at human GP40 receptor expressed in CHO cells assessed as increase in intracellular calcium level at 10 uM for 90 secs by FLIPR assay in the presence of 0.1% BSA relative to gamma-linolenic acid
Format: functional, cell-based
Settings: not given
Procedure, shortened: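 CHO dhfr cells stably expressing human GPR40/FFA1 (NM_005303) plated overnight at 37 °C, 5% CO₂, then loaded 60 min at 37 °C with Fluo 4 AM (2.5 μg/mL), 2.5 mmol/L probenecid and 0.1% fatty acid-free BSA. Ca²⁺ rise after compound addition read on FLIPR Tetra for 90 s. Activity = (test − vehicle)/(10 μM γ-linolenic acid − vehicle) × 100.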

SMILES	Efficacy
Cc1nc(C)c(COc2cc(C)c(-c3cccc(COc4ccc5c(c4)OC[C@H]5CC(=O)O)c3)c(C)c2)s1	107%
CCOCCOc1cc(C)c(-c2cccc(COc3ccc4c(c3)OC[C@@H]4CC(=O)O)c2)c(C)c1	103%
CCc1cc(OCCCS(C)(=O)=O)cc(CC)c1-c1cccc(COc2ccc3c(c2)OC[C@H]3CC(=O)O)c1	104%
Cc1c(Cl)c(OCCCS(C)(=O)=O)c(Cl)c(C)c1-c1cccc(COc2ccc3c(c2)OC[C@H]3CC(=O)O)c1	104%
Cc1cc(OC2CCS(=O)(=O)CC2)cc(C)c1-c1cccc(COc2ccc3c(c2)OC[C@@H]3CC(=O)O)c1	103%
Cc1cc(OC2CCS(=O)(=O)CC2)cc(C)c1-c1cccc(COc2ccc3c(c2)OCC3CC(=O)O)c1 (racemic)	103%
Cc1cc(OCCCS(C)(=O)=O)c(Cl)c(C)c1-c1cccc(COc2ccc3c(c2)OC[C@H]3CC(=O)O)c1	104%
CCOCCOc1cc(C)c(-c2cccc(COc3ccc4c(c3)OC[C@H]4CC(=O)O)c2)c(C)c1	103%

From ChEMBL document CHEMBL2046398, “Optimization of (2,3-dihydro-1-benzofuran-3-yl)acetic acids: discovery of a non-free fatty acid-like, highly bioavailable G protein-coupled receptor 40/free fatty acid receptor 1 agonist as a glucose-dependent insulinotropic agent” (J Med Chem, 2012)
